Assay results published in ChEMBL document CHEMBL4706706, “Structure-activity relationship and mechanistic studies for a series of cinnamyl hydroxamate histone deacetylase inhibitors” (Bioorg Med Chem, 2021).
Activity calls are given as the source filed them. The rule behind the calls is not given here.

What was measured:
[1] = tested on: NAMALVA; assay: Effect on phosphotyrosine expression in human NAMALVA cells at IC50 measured after 48 hrs by Western blot analysis; type: functional, cell-based
[2] = tested on: NAMALVA; assay: Induction of apoptosis in human NAMALVA cells assessed as necrotic cells at 0.5 times IC50 measured after 48 hrs by Annexin V-FITC/7AAD staining based flow cytometry (reference value: 1.05%); type: functional
[3] = tested on: Jurkat; assay: Cytotoxicity against human Jurkat cells assessed as reduction in cell viability measured after 72 hrs by MTT assay; type: functional, cell-based
[4] = tested on: NAMALVA; assay: Cytotoxicity against human NAMALVA cells assessed as reduction in cell viability measured after 72 hrs by MTT assay; type: functional, cell-based
[5] = Selectivity index, ratio of IC50 for human HS5 cells to IC50 for human NAMALVA cells
[6] = Selectivity ratio of IC50 for human HCT-116 cells to IC50 for human Jurkat cells; type: functional
[7] = tested on: Jurkat; assay: Effect on phosphoserine expression in human Jurkat cells at IC50 measured after 48 hrs by Western blot analysis; type: functional, cell-based
[8] = tested on: Jurkat; assay: Effect on phosphotyrosine expression in human Jurkat cells at IC50 measured after 48 hrs by Western blot analysis; type: functional, cell-based
[9] = target: T1, Histone deacetylase (Homo sapiens) (UniProt Q13547+O15379+Q9UBN7+Q92769+Q9UQL6+Q8WUI4+Q9BY41+Q96DB2+P56524+Q9UKV0+Q969S8); assay: Inhibition of HDAC in human NAMALVA cells assessed as increase in gammaH2AX expression at IC50 measured after 48 hrs by Western blot analysis; type: cell-based
[10] = tested on: NAMALVA; assay: Effect on phosphoserine expression in human NAMALVA cells at IC50 measured after 48 hrs by Western blot analysis; type: functional, cell-based
[11] = Selectivity ratio of IC50 for human HCT-116 cells to IC50 for human NAMALVA cells; type: functional
[12] = target: T2, Protein deacetylase HDAC6 (Homo sapiens) (UniProt Q9UBN7); assay: Inhibition of HDAC6 in human NAMALVA cells assessed as increase in acetylated alpha-tubulin expression at IC50 measured after 48 hrs by Western blot analysis; type: cell-based
T2 sequence (whole entry): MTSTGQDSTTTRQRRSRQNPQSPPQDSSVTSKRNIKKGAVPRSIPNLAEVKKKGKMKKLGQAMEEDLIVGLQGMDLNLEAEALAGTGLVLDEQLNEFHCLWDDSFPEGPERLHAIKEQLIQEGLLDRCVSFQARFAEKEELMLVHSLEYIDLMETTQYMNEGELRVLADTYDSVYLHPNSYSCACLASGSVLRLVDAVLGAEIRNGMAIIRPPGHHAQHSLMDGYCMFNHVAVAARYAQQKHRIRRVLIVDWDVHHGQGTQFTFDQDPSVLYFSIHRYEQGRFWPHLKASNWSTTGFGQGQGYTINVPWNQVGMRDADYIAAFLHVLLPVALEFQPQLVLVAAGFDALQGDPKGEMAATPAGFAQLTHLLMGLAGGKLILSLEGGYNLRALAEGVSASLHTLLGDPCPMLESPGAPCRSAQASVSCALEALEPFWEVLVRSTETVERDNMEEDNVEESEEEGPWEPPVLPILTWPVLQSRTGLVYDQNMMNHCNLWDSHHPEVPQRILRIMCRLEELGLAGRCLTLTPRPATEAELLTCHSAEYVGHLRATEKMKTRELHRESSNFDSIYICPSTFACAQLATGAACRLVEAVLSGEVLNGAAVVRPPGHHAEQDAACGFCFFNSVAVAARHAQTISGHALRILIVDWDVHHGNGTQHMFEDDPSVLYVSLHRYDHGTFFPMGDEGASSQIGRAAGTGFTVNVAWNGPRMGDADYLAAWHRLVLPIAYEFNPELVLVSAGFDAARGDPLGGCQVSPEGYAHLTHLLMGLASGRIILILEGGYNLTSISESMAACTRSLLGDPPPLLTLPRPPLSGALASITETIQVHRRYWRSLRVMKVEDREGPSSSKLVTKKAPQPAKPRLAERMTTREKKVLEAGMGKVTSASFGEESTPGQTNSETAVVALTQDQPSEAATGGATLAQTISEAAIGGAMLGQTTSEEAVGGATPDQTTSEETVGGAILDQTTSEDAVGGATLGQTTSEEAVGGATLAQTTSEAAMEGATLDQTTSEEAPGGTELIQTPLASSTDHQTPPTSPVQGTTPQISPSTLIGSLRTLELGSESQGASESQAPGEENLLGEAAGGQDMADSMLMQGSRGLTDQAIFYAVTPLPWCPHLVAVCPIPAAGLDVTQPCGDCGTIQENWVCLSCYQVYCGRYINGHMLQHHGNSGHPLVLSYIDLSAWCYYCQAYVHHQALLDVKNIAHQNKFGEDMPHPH

[13] = tested on: Jurkat; assay: Cytotoxicity against human Jurkat cells assessed as reduction in cell proliferation at IC50 measured after 48 hrs by Ki-67 staining based fluorescence assay; type: functional
Summary of the method: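 Ki-67 stained per kit instructions; mean fluorescence intensity by flow cytometry, normalized to untreated cells; at least three independent experiments, ANOVA with Bonferroni post-test.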

[14] = tested on: Jurkat; assay: Induction of apoptosis in human Jurkat cells assessed as necrotic cells at 0.5 times IC50 measured after 48 hrs by Annexin V-FITC/7AAD staining based flow cytometry (reference value: 0.23%); type: functional
[15] = tested on: Jurkat; assay: Induction of apoptosis in human Jurkat cells assessed as early apoptotic cells at 0.5 times IC50 measured after 48 hrs by Annexin V-FITC/7AAD staining based flow cytometry (reference value: 6.05%); type: functional
[16] = tested on: NAMALVA; assay: Induction of apoptosis in human NAMALVA cells assessed as late apoptotic cells at 0.5 times IC50 measured after 48 hrs by Annexin V-FITC/7AAD staining based flow cytometry (reference value: 3.52%); type: functional
[17] = tested on: Jurkat; assay: Cytotoxicity against human Jurkat cells assessed as reduction in cell viability measured after 24 hrs MTT assay; type: functional, cell-based
[18] = target: T1, Histone deacetylase (Homo sapiens); assay: Inhibition of HDAC in human Jurkat cells assessed as increase in gammaH2AX expression at IC50 measured after 48 hrs by Western blot analysis; type: cell-based
[19] = tested on: Jurkat; assay: Induction of apoptosis in human Jurkat cells assessed as late apoptotic cells at 0.5 times IC50 measured after 48 hrs by Annexin V-FITC/7AAD staining based flow cytometry (reference value: 6.77%); type: functional
[20] = tested on: MCF7; assay: Cytotoxicity against human MCF7 cells assessed as reduction in cell viability measured after 72 hrs by MTT assay; type: functional, cell-based; conditions: MCF7, 72 h
[21] = tested on: Jurkat; assay: Cytotoxicity against human Jurkat cells assessed as reduction in cell viability measured after 48 hrs MTT assay; type: functional, cell-based
[22] = Cytotoxicity against human HS5 cells assessed as reduction in cell viability measured after 72 hrs by MTT assay; type: ADME, cell-based; conditions: HS5, 72 h
[23] = tested on: NAMALVA; assay: Induction of apoptosis in human NAMALVA cells assessed as early apoptotic cells at 0.5 times IC50 measured after 48 hrs by Annexin V-FITC/7AAD staining based flow cytometry (reference value: 5.07%); type: functional
[24] = tested on: HCT-116; assay: Cytotoxicity against human HCT-116 cells assessed as reduction in cell viability measured after 72 hrs by MTT assay; type: functional, cell-based; conditions: HCT-116, 72 h
[25] = target: T2, Protein deacetylase HDAC6 (Homo sapiens); assay: Inhibition of HDAC6 in human Jurkat cells assessed as increase in acetylated alpha-tubulin expression at IC50 measured after 48 hrs by Western blot analysis; type: cell-based
[26] = tested on: Jurkat; assay: Induction of apoptosis in human Jurkat cells assessed as viable cells at 0.5 times IC50 measured after 48 hrs by Annexin V-FITC/7AAD staining based flow cytometry (reference value: 85.2%); type: functional
[27] = Selectivity index, ratio of IC50 for human HS5 cells to IC50 for human Jurkat cells
[28] = tested on: NAMALVA; assay: Induction of apoptosis in human NAMALVA cells assessed as viable cells at 0.5 times IC50 measured after 48 hrs by Annexin V-FITC/7AAD staining based flow cytometry (reference value: 90.4%); type: functional
[29] = tested on: Jurkat; assay: Cytotoxicity against human Jurkat cells assessed as reduction in cell viability MTT assay; type: functional, cell-based; conditions: time 24-72 hrs, TDE = time-dependent effect
Summary of the method: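 Jurkat cells (2 × 10^4/well) in RPMI with 10% FBS and 1% penicillin–streptomycin, exposed 24, 48 and 72 h to compound (0.0032–50 μM); 1% DMSO as negative control. MTT at 0.5 mg/mL final for 3 h, formazan dissolved in 0.1 N HCl/isopropanol. IC50 with 95% confidence intervals from sigmoidal nonlinear regression; mean ± SEM.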

[30] = target: T3, Protein deacetylase HDAC6 (Homo sapiens, UniProt Q9UBN7); assay: Inhibition of recombinant human full-length N-terminal GST-tagged HDAC6 (1 to 1215 residues) expressed in baculovirus infected Sf9 insect cells using RHKK(Ac)AMC as substrate preincubated for 5 to 10 mins followed by substrate addition and measured after 2 hrs by fluorescence assay
T3 sequence (Q9UBN7 whole entry): T2 sequence (whole entry)

[31] = target: T1, Histone deacetylase (Homo sapiens); assay: Inhibition of HDAC in human HeLa cell nuclear extracts at 100 uM relative to control; type: subcellular; conditions: Nucleus
Summary of the method: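 Total HDAC activity measured with HeLa nuclear extract as enzyme source; single dose of 100 µM run in duplicate.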

Row | SMILES | inhibition [1] | Activity [2] [%] | IC50 [3] [nM] | IC50 [4] [nM] | inhibition [7] | inhibition [8] | inhibition [9] | inhibition [10] | inhibition [12] | Activity [13] | Activity [14] [%] | Activity [15] [%] | Activity [16] [%] | IC50 [17] [nM] | inhibition [18] | Activity [19] [%] | IC50 [20] [nM] | IC50 [21] [nM] | IC50 [22] [nM] | IC50 [24] [nM] | other results
1 | O=C(/C=C/c1ccc(NC(=O)Nc2ccccc2)cc1)NO | inactive | 1.05 | 160 | 300 | inactive | inactive | Active | inactive | Active | Active | 0.31 | 7.03 | 5.2 | 2700 | Active | 4.39 | > 50000 | 1200 | 1000 | 6490 | Ratio IC50 [5]: 3; Ratio IC50 [6]: 41; Ratio IC50 [11]: 22; Activity [23]: 12.4%; inhibition [25]: Active; Activity [26]: 87.4%; Ratio IC50 [27]: 6; Activity [28]: 81.4%; Activity [29]: Tde
2 | COc1ccc(NC(=O)Nc2ccc(/C=C/C(=O)NO)cc2)cc1 | inactive | 1.46 | 110 | 460 | inactive | inactive | Active | inactive | Active | Active | 0.39 | 9.66 | 5.42 | 1800 | Active | 7.77 | > 50000 | 700 | 3000 | 11900 | Ratio IC50 [5]: 7; Ratio IC50 [6]: 108; Ratio IC50 [11]: 26; Activity [23]: 10.2%; inhibition [25]: Active; Activity [26]: 82.2%; Ratio IC50 [27]: 27; Activity [28]: 82.9%; Activity [29]: Tde
3 | COc1ccc(NC(=O)Nc2ccc(CCC(=O)NO)cc2)cc1 |  |  | 2800 | 1990 |  |  |  |  |  |  |  |  |  |  |  |  | > 50000 |  |  | 31000 | 
4 | O=C(/C=C/c1ccc(NC(=O)Nc2ccc(Cl)cc2)cc1)NO | inactive | 0.68 | 40 | 200 | inactive | inactive | Active | inactive | Active | Active | 0.28 | 7.92 | 8.85 | 2600 | Active | 4.28 | > 50000 | 600 | 1700 | 29900 | IC50 [30]: 8.1 nM; inhibition [31]: 93%; Activity [23]: 17.9%; inhibition [25]: Active; Activity [26]: 88.4%; Activity [28]: 72.5%; Activity [29]: Tde
5 | O=C(/C=C/c1ccc(NC(=O)Nc2ccc([N+](=O)[O-])cc2)cc1)NO | inactive | 1.2 | 90 | 580 | inactive | inactive | Active | inactive | Active | Active | 0.18 | 5.74 | 5.89 | 2700 | Active | 7.03 | > 50000 | 700 | 3000 | 12600 | Ratio IC50 [5]: 5; Ratio IC50 [6]: 140; Ratio IC50 [11]: 22; Activity [23]: 10.1%; inhibition [25]: Active; Activity [26]: 87.1%; Ratio IC50 [27]: 33; Activity [28]: 82.8%; Activity [29]: Tde
6 | COc1ccc(NC(=O)Nc2ccc(C(=O)NO)cc2)cc1 |  |  | 8030 | 4790 |  |  |  |  |  |  |  |  |  |  |  |  | > 50000 |  |  | 22300 | 
7 | O=C(Nc1ccccc1)Nc1ccc(C(=O)NO)cc1 |  |  | 2500 | 530 |  |  |  |  |  |  |  |  |  |  |  |  | > 50000 |  |  | 14700 | 
8 | O=C(CCc1ccc(NC(=O)Nc2ccccc2)cc1)NO |  |  | 1590 | 780 |  |  |  |  |  |  |  |  |  |  |  |  | > 50000 |  |  | 16200 | 
9 | O=C(Nc1ccc(C(=O)NO)cc1)Nc1ccc([N+](=O)[O-])cc1 |  |  | 12600 | 13200 |  |  |  |  |  |  |  |  |  |  |  |  | > 50000 |  |  | 28400 | 
10 | O=C(CCc1ccc(NC(=O)Nc2ccc([N+](=O)[O-])cc2)cc1)NO |  |  | 810 | 2500 |  |  |  |  |  |  |  |  |  |  |  |  | > 50000 |  |  | 6370 | 
11 | COc1cccc2c1C(=O)c1c(O)c3c(c(O)c1C2=O)C[C@@](O)(C(=O)CO)C[C@@H]3O[C@H]1C[C@H](N)[C@H](O)[C@H](C)O1 [DOXORUBICIN] |  |  | 50 | 90 |  |  |  |  |  |  |  |  |  | 700 |  |  | 1900 | 200 | 150 |  | 
